Columns and labels:
Human respirovirus 3 = test: Antiviral activity against Human parainfluenza virus 3 infected African green monkey Vero cells assessed as reduction of virus-induced cytopathic effect after 3 days by colorimetric formazan-based MTS assay; format: functional, organism-based; details: Human respirovirus 3, Vero, 72 h
Procedure, shortened: (§1)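 Cells grown to confluency in 96-well plates ([…], Vero for lines 9–10) were infected with 100 CCID50 of virus, and serial compound dilutions were added at infection. Plates were incubated at 37 °C for 3 days, until complete CPE appeared in untreated virus controls.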

Human alphaherpesvirus 1 [1] = test: Antiviral activity against acyclovir-resistant thymidine kinase negative Human herpesvirus 1 strain KOS infected human HEL cells assessed as reduction of virus-induced cytopathic effect after 3 days by colorimetric formazan-based MTS assay; format: functional, organism-based; details: Human alphaherpesvirus 1, KOS, 72 h
Procedure, shortened: (§2)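 Confluent cell monolayers were infected with 100 CCID50 of virus, and serial dilutions of compound were added at the time of infection.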

Klebsiella pneumoniae = test: Antibacterial activity against Klebsiella pneumoniae assessed as growth inhibition at 50 ug/ml by cup-plate method (reference value: 8 to 10 mm); format: functional; details: read-out: DIZ
Influenza A virus = test: Antiviral activity against Unidentified Influenza A virus (H1N1) infected MDCK cells assessed as reduction of virus-induced cytopathic effect after 3 days by colorimetric formazan-based MTS assay; format: functional, organism-based; details: 72 h; procedure, shortened: as §2
Coxsackievirus B4 [2] = test: Antiviral activity against Human coxsackievirus B4 infected African green monkey Vero cells assessed as reduction of virus-induced cytopathic effect after 3 days by colorimetric formazan-based MTS assay; format: functional, organism-based; details: Enterovirus B, 72 h; procedure, shortened: as §2
Staphylococcus aureus = test: Antibacterial activity against Staphylococcus aureus assessed as growth inhibition at 50 ug/ml by cup-plate method (reference value: 8 to 10 mm); format: functional; details: read-out: DIZ
[3] = test system: Vesicular stomatitis virus; test: Antiviral activity against Vesicular stomatitis virus infected human HEL cells assessed as reduction of virus-induced cytopathic effect after 3 days by colorimetric formazan-based MTS assay; format: functional, organism-based; details: 72 h; procedure, shortened: as §2
[4] = (§3) Cytotoxicity against Homo sapiens (human) HeLa cells assessed as change in cellular morphology; format: cell-based; details: HeLa cells
Procedure, shortened: (§4)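 Uninfected cells were exposed to compound in parallel with the antiviral cultures. The read-out is the minimum cytotoxic concentration that causes a microscopically detectable alteration of normal cell morphology.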

HeLa = test: as §3; format: cell-based; details: hela; procedure, shortened: as §4
Human alphaherpesvirus 1 [5] = test: Antiviral activity against Human herpesvirus 1 strain KOS infected human HEL cells assessed as reduction of virus-induced cytopathic effect after 3 days by colorimetric formazan-based MTS assay; format: functional, organism-based; details: Human alphaherpesvirus 1, KOS, 72 h; procedure, shortened: as §2
[6] = test system: Vesicular stomatitis virus; test: Antiviral activity against Vesicular stomatitis virus infected human HeLa cells assessed as reduction of virus-induced cytopathic effect after 3 days by colorimetric formazan-based MTS assay; format: functional, organism-based; details: 72 h; procedure, shortened: as §2
CCRF-CEM = test: Cytotoxicity against Homo sapiens (human) CEM cells assessed as growth inhibition after 72 hr by coulter counter analysis; format: functional, cell-based
Procedure, shortened: (§5)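 Cells in growth medium were allowed to proliferate with variable compound amounts at 37 °C in a humidified CO2 atmosphere. Incubation ran 48 h for L1210, 72 h for CEM and 96 h for HeLa. Cells were then counted with a Coulter counter.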

[7] = Cytotoxicity against Chlorocebus aethiops (African green monkey) Vero cells assessed as change in cellular morphology; format: cell-based; details: chlorocebus sabaeus
[8] = Cytotoxicity against Felis catus (cat) CRFK cells assessed as change in cellular morphology; format: cell-based; details: crfk; procedure, shortened: as §4
Punta Toro virus = test: Antiviral activity against Punta Toro virus infected in African green monkey Vero cells assessed as reduction of virus-induced cytopathic effect after 3 days by colorimetric formazan-based MTS assay; format: functional, organism-based; details: 72 h; procedure, shortened: as §2
[9] = test system: Respiratory syncytial virus; test: Antiviral activity against Respiratory syncytial virus infected human HeLa cells assessed as reduction of virus-induced cytopathic effect after 3 days by colorimetric formazan-based MTS assay; format: functional, organism-based; details: 72 h; procedure, shortened: as §2
[10] = Cytotoxicity against Homo sapiens (human) HEL cells assessed as change in cellular morphology; format: cell-based
Salmonella typhi = test: Antibacterial activity against Salmonella enterica subsp. enterica serovar Typhi assessed as growth inhibition at 50 ug/ml by cup-plate method (reference value: 8 to 10 mm); format: functional; details: read-out: DIZ
[11] = Inhibition of beta lactamase assessed as time for decolorization of iodine (reference value: 79.5 secs)
[12] = test system: Feline infectious peritonitis virus; test: Antiviral activity against Feline Infectious peritonitis virus infected cat CRFK cells assessed as reduction of virus-induced cytopathic effect after 3 days by colorimetric formazan-based MTS assay; format: functional, organism-based; details: Alphacoronavirus 1, CRFK, 72 h; procedure, shortened: as §2
[13] = test system: Mammalian orthoreovirus 1; test: Antiviral activity against Mammalian orthoreovirus 1 infected African green monkey Vero cells assessed as reduction of virus-induced cytopathic effect after 3 days by colorimetric formazan-based MTS assay; format: functional, organism-based; details: Mammalian orthoreovirus 1, Vero, 72 h; procedure, shortened: as §1
L1210 = test: Cytotoxicity against Mus musculus (mouse) L1210 cells assessed as growth inhibition after 48 hr by coulter counter analysis; format: functional, cell-based; details: L1210, 48 h; procedure, shortened: as §5
Influenza A virus H3N2 = test: Antiviral activity against Influenza A virus H3N2 infected MDCK cells assessed as reduction of virus-induced cytopathic effect after 3 days by colorimetric formazan-based MTS assay; format: functional, organism-based; details: 72 h; procedure, shortened: as §2
Bacillus subtilis = test: Antibacterial activity against Bacillus subtilis assessed as growth inhibition at 50 ug/ml by cup-plate method (reference value: 8 to 10 mm); format: functional; details: read-out: DIZ
Human alphaherpesvirus 2 = test: Antiviral activity against Human herpesvirus 2 strain G infected human HEL cells assessed as reduction of virus-induced cytopathic effect after 3 days by colorimetric formazan-based MTS assay; format: functional, organism-based; details: Human alphaherpesvirus 2, strain G, 72 h; procedure, shortened: as §2
Coxsackievirus B4 [14] = test: Antiviral activity against Human coxsackievirus B4 infected human HeLa cells assessed as reduction of virus-induced cytopathic effect after 3 days by colorimetric formazan-based MTS assay; format: functional, organism-based; details: Enterovirus B, 72 h; procedure, shortened: as §2
Felid alphaherpesvirus 1 = test: Antiviral activity against Felid herpesvirus 1 infected cat CRFK cells assessed as reduction of virus-induced cytopathic effect after 3 days by colorimetric formazan-based MTS assay; format: functional, organism-based; details: Felid alphaherpesvirus 1, CRFK, 72 h; procedure, shortened: as §1
[15] = Inhibition of beta lactamase assessed as increase in time taken for iodine decolorization relative to control; set-up: concentration or dose not given beside the values; details: concentration not given here
Vaccinia virus = test: Antiviral activity against Vaccinia virus infected human HEL cells assessed as reduction of virus-induced cytopathic effect after 3 days by colorimetric formazan-based MTS assay; format: functional, organism-based; details: Orthopoxvirus vaccinia, 72 h; procedure, shortened: as §2
[16] = (§6) Cytotoxicity against MDCK cells assessed as change in cellular morphology; format: cell-based, Canis lupus familiaris; details: dog, MDCK cells; procedure, shortened: as §4
MDCK = test: as §6; format: cell-based, Canis lupus familiaris; details: dog, mdck; procedure, shortened: as §4
Candida albicans = test: Antifungal activity against Candida albicans assessed as growth inhibition at 50 ug/ml by cup-plate method (reference value: 8 to 10 mm); format: functional; details: read-out: DIZ
Proteus vulgaris = test: Antibacterial activity against Proteus vulgaris assessed as growth inhibition at 50 ug/ml by cup-plate method (reference value: 8 to 10 mm); format: functional; details: read-out: DIZ
Respirovirus muris = test: Antiviral activity against Sendai virus infected African green monkey Vero cells assessed as reduction of virus-induced cytopathic effect after 3 days by colorimetric formazan-based MTS assay; format: functional, organism-based; details: 72 h
Aspergillus niger = test: Antifungal activity against Aspergillus niger assessed as growth inhibition at 50 ug/ml by cup-plate method (reference value: 8 to 10 mm); format: functional; details: read-out: DIZ
Escherichia coli = test: Antibacterial activity against Escherichia coli assessed as growth inhibition at 50 ug/ml by cup-plate method (reference value: 8 to 10 mm); format: functional; details: read-out: DIZ
Influenza B virus = test: Antiviral activity against Influenza B virus infected in MDCK cells assessed as reduction of virus-induced cytopathic effect after 3 days by colorimetric formazan-based MTS assay; format: functional, organism-based; details: 72 h; procedure, shortened: as §2

| Structure (SMILES) | EC50 (Human respirovirus 3) [µM] | EC50 (Human alphaherpesvirus 1 [1]) [µM] | zone of inhibition at 50 µg/mL (Klebsiella pneumoniae) [mm] | EC50 (Influenza A virus) [µM] | EC50 (Coxsackievirus B4 [2]) [µM] | zone of inhibition at 50 µg/mL (Staphylococcus aureus) [mm] | EC50 [3] [µM] | MCC [4] [µM] | CC50 (HeLa) [µM] | EC50 (Human alphaherpesvirus 1 [5]) [µM] | EC50 [6] [µM] | IC50 (CCRF-CEM) [µM] | MCC [7] [µM] | CC50 [8] [µM] | EC50 (Punta Toro virus) [µM] | EC50 [9] [µM] | MCC [10] [µM] | zone of inhibition at 50 µg/mL (Salmonella typhi) [mm] | TIME [11] [h] | EC50 [12] [µM] | other results |
| --- | --- | --- | --- | --- | --- | --- | --- | --- | --- | --- | --- | --- | --- | --- | --- | --- | --- | --- | --- | --- | --- |
| CCN(CC)CN1C(=O)/C(=N/NC(=S)Nc2ccc(C)cc2)c2ccccc21 | > 20 | ≥ 20 | 11 | > 0.16 | > 20 | 21 | > 20 | ≥ 20 | 10.7 | 14 | > 20 | 12 | 100 | 3.8 | > 20 | > 20 | 100 | 21 | 0.0405 | > 0.8 | EC50 [13]: > 20 µM; IC50 (L1210): 29 µM; EC50 (Influenza A virus H3N2): > 0.16 µM; zone of inhibition at 50 µg/mL (Bacillus subtilis): 21 mm; EC50 (Human alphaherpesvirus 2): 12 µM; EC50 (Coxsackievirus B4 [14]): > 20 µM; EC50 (Felid alphaherpesvirus 1): > 0.8 µM; inhibition [15]: 45.5%; EC50 (Vaccinia virus): 11 µM; MCC [16]: 800 nM; CC50 (MDCK): 0.2 µM; zone of inhibition at 50 µg/mL (Candida albicans): 11 mm; zone of inhibition at 50 µg/mL (Proteus vulgaris): 11 mm; EC50 (Respirovirus muris): > 20 µM; zone of inhibition at 50 µg/mL (Aspergillus niger): 11 mm; zone of inhibition at 50 µg/mL (Escherichia coli): 21 mm; EC50 (Influenza B virus): > 0.16 µM |
| CCN(CC)CN1C(=O)/C(=N/NC(=S)Nc2ccc(Cl)cc2)c2ccccc21 | > 4 | ≥ 20 | 11 | > 0.16 | > 4 | 11 | > 20 | ≥ 4 | 9.8 | 15 | > 4 | 10 | 20 | 4 | > 4 | > 4 | 100 | 11 | 0.036 | > 0.8 | EC50 [13]: > 4 µM; IC50 (L1210): 11 µM; EC50 (Influenza A virus H3N2): > 0.16 µM; zone of inhibition at 50 µg/mL (Bacillus subtilis): 21 mm; EC50 (Human alphaherpesvirus 2): 15 µM; EC50 (Coxsackievirus B4 [14]): > 4 µM; EC50 (Felid alphaherpesvirus 1): > 0.8 µM; inhibition [15]: 38.7%; EC50 (Vaccinia virus): ≥ 20 µM; MCC [16]: 800 nM; CC50 (MDCK): 0.4 µM; zone of inhibition at 50 µg/mL (Candida albicans): 11 mm; zone of inhibition at 50 µg/mL (Proteus vulgaris): 11 mm; EC50 (Respirovirus muris): > 4 µM; zone of inhibition at 50 µg/mL (Aspergillus niger): 11 mm; zone of inhibition at 50 µg/mL (Escherichia coli): 21 mm; EC50 (Influenza B virus): > 0.16 µM |
| CCN(CC)CN1C(=O)/C(=N/NC(N)=S)c2ccccc21 | > 100 | > 100 | 11 | > 20 | > 100 | 11 | > 100 | > 100 | > 100 | > 100 | > 100 | 164 | > 100 | 73.8 | > 100 | > 100 | > 100 | 11 | 0.0357 | > 20 | EC50 [13]: > 100 µM; IC50 (L1210): 121 µM; EC50 (Influenza A virus H3N2): > 20 µM; zone of inhibition at 50 µg/mL (Bacillus subtilis): 11 mm; EC50 (Human alphaherpesvirus 2): > 100 µM; EC50 (Coxsackievirus B4 [14]): > 100 µM; EC50 (Felid alphaherpesvirus 1): > 20 µM; inhibition [15]: 38.2%; EC50 (Vaccinia virus): > 100 µM; MCC [16]: 100000 nM; CC50 (MDCK): 85.8 µM; zone of inhibition at 50 µg/mL (Candida albicans): 11 mm; zone of inhibition at 50 µg/mL (Proteus vulgaris): 11 mm; EC50 (Respirovirus muris): > 100 µM; zone of inhibition at 50 µg/mL (Aspergillus niger): 11 mm; zone of inhibition at 50 µg/mL (Escherichia coli): 11 mm; EC50 (Influenza B virus): > 20 µM |

Reference: ChEMBL document CHEMBL3045116, “Synthesis and biological evaluation of 2-(5-substituted-1-((diethylamino)methyl)-2-oxoindolin-3-ylidene)-N-substituted-hydrazinecarbothioamides” (Med Chem Res, 2013)
